Each compound was assayed on LNCaP (assay: Antiproliferative activity against human LNCAP cells after 3 days). Conditions: Homo sapiens, LNCaP, 72 h; read-out: IC50.
Type: functional, cell-based
Method in brief: (§1)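 LNCaP cells seeded at 10,000 per well in RPMI 1640 with 10% charcoal-stripped serum and 1% AAS, then held 3 days at 37 °C. Medium was then replaced with serial compound dilutions, either without DHT (agonism mode) or with DHT (antagonism mode).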

Point of comparison: `CNC(=O)c1ccc(N2C(=S)N(c3ccc(C#N)c(C(F)(F)F)c3)C(=O)[C@H]2C)cc1F`, IC50 1510 nM. Against it:
- CNC(=O)c1ccc(N2CC(=O)N(c3ccc(C#N)c(C(F)(F)F)c3)C2=S)cc1F — higher, > 10000 nM
- CNC(=O)c1ccc(N2C(=S)N(c3ccc(C#N)c(C(F)(F)F)c3)C(=O)C2(C)COC)cc1F (racemic) — 4.4-fold lower, 344 nM
- CNC(=O)c1ccc(N2C(=S)N(c3ccc(C#N)c(C(F)(F)F)c3)C(=O)C2(C)COCc2ccccc2)cc1F (racemic) — 1.5-fold higher, 2300 nM
- CCOC(=O)CC1(C)C(=O)N(c2ccc(C#N)c(C(F)(F)F)c2)C(=S)N1c1ccc(C(=O)NC)c(F)c1 (racemic) — within 1.5-fold, 1380 nM
- CNC(=O)c1ccc(N2C(=S)N(c3ccc(C#N)c(C(F)(F)F)c3)C(=O)C23CCOC3)cc1F (racemic) — 7.7-fold lower, 196 nM

The compounds below were run against T1, Androgen receptor (Homo sapiens, UniProt P10275) (assay: Antagonist activity at androgen receptor (unknown origin)). Conditions: not given.
T1 sequence (P10275 whole entry): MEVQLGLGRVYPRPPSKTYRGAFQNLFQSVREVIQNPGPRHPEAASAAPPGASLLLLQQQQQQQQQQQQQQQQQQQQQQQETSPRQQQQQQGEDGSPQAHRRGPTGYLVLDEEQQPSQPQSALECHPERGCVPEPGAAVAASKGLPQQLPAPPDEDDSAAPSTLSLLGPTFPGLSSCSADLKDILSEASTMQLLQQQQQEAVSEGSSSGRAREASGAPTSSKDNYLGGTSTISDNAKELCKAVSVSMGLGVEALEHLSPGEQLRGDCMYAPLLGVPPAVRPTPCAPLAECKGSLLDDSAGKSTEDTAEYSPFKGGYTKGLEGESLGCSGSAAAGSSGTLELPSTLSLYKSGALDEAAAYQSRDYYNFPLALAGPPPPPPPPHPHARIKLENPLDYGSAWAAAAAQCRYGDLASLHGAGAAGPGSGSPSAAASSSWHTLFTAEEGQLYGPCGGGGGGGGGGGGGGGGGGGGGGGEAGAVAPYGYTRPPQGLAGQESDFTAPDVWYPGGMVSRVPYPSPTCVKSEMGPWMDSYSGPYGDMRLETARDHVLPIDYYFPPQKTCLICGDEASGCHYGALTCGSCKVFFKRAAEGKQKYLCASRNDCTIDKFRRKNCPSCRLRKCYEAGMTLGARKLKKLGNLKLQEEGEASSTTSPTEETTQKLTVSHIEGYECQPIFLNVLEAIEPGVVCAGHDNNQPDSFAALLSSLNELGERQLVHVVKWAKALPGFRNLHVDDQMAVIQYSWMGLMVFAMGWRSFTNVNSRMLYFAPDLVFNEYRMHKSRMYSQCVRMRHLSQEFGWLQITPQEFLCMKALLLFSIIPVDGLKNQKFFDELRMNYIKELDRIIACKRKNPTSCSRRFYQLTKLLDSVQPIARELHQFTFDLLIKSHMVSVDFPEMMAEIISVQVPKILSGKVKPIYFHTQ

Point of comparison: `CNC(=O)c1ccc(N2C(=S)N(c3ccc(C#N)c(C(F)(F)F)c3)C(=O)C23CCOC3)cc1F` (racemic), Ki 33.8 nM. Against it:
- CNC(=O)c1ccc(N2C(=S)N(c3ccc(C#N)c(C(F)(F)F)c3)C(=O)C2(C)COC)cc1F (racemic) — 2-fold higher, 68 nM
- CNC(=O)c1ccc(N2C(=S)N(c3ccc(C#N)c(C(F)(F)F)c3)C(=O)C2(C)COCc2ccccc2)cc1F (racemic) — 15-fold higher, 514 nM
- CCOC(=O)CC1(C)C(=O)N(c2ccc(C#N)c(C(F)(F)F)c2)C(=S)N1c1ccc(C(=O)NC)c(F)c1 (racemic) — 7-fold higher, 236 nM

These compounds were tested against T1, Androgen receptor (assay: Partial agonist activity at androgen receptor (unknown origin)). Conditions: not given.
Method in brief: as §1

With `CNC(=O)c1ccc(N2C(=S)N(c3ccc(C#N)c(C(F)(F)F)c3)C(=O)[C@H]2C)cc1F` the Ki was 482 nM.
